These results are taken from ChEMBL document CHEMBL2407081, “Discovery of potent, isoform-selective inhibitors of histone deacetylase containing chiral heterocyclic capping groups and a N-(2-aminophenyl)benzamide binding unit” (J Med Chem, 2013).

By IC50 is commonly meant the midpoint of a concentration-inhibition curve.

Assay [1] has as its target Histone deacetylase 3/NCoR1 (Homo sapiens) (UniProt O15379+O75376). In words: Competitive inhibition of recombinant HDAC3-NCoR1 (unknown origin) assessed as fast tight binding at 0.016 to 1 uM. Format: protein-complex assay.
Assay [2] has as its target T1, Protein deacetylase HDAC6 (Homo sapiens, UniProt Q9UBN7).
T1 sequence (Q9UBN7 whole entry): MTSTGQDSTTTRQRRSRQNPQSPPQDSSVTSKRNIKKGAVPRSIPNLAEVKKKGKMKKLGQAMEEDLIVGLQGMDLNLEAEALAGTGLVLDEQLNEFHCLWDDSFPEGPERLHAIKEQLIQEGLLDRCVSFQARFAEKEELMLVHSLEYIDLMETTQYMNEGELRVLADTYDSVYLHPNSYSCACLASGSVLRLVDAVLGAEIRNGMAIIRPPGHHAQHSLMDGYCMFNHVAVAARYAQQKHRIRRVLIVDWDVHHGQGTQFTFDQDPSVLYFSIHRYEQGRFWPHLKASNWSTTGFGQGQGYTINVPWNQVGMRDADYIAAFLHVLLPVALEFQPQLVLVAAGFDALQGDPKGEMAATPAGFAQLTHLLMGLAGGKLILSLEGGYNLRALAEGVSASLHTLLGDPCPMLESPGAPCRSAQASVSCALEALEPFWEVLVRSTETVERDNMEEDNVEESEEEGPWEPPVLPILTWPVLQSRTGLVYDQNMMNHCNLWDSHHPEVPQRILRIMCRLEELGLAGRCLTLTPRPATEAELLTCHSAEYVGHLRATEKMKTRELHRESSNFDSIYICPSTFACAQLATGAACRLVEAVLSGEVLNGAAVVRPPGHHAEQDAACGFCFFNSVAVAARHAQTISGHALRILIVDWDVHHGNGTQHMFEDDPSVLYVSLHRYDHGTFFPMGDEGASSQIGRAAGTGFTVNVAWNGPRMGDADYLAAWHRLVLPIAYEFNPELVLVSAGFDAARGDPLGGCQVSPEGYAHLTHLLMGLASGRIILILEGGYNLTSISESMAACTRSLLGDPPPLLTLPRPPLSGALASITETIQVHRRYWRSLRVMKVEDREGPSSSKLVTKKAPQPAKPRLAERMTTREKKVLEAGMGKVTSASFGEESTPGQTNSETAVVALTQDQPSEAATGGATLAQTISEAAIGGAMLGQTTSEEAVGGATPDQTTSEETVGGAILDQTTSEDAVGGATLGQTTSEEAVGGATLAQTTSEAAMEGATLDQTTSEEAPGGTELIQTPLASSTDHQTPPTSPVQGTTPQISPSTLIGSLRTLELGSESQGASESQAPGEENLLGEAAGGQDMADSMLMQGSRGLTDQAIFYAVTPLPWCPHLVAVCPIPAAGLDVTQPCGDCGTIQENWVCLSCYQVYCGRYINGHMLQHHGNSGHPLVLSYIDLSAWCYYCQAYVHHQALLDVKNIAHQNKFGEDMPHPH
In words: Inhibition of recombinant His-tagged HDAC6 (unknown origin) using Fluor-de-Lys SIRT1 as substrate incubated for 3 hrs prior to substrate addition measured after 60 mins by fluorescence plate reader analysis.

The next assay deals with T2, Histone deacetylase 8 (Homo sapiens, UniProt Q9BY41).
T2 sequence (Q9BY41 whole entry): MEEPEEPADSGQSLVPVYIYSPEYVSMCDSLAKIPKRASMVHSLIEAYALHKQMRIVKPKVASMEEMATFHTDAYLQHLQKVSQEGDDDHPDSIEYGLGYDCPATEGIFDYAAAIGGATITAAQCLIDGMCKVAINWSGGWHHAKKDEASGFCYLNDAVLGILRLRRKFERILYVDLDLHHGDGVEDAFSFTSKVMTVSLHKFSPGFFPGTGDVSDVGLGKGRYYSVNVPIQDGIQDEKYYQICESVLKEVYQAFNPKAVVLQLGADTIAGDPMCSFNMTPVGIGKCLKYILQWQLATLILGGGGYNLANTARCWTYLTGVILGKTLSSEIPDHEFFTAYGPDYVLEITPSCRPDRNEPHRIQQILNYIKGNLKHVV
In words: Inhibition of recombinant HDAC8 (unknown origin) expressed in Escherichia coli BL21 using MAL as substrate incubated for 15 mins prior to substrate addition measured after 60 mins by fluorescence plate reader analysis.

Another assay concerns the target Histone deacetylase 2 (Homo sapiens, UniProt Q92769). In words: Inhibition of recombinant His-tagged HDAC2 (1 to 488) (unknown origin) using MAL as substrate incubated for 3 hrs prior to substrate addition measured after 60 mins by fluorescence plate reader analysis.
The target of assay [3] is Histone deacetylase 3/NCoR1 (Homo sapiens, UniProt O15379). In words: Inhibition of recombinant HDAC3-NCoR1 (unknown origin) using MAL as substrate incubated for 3 hrs prior to substrate addition measured after 60 mins by fluorescence plate reader analysis. The assay is classed as protein-complex assay.
Assay [4] relates to Jurkat. The experiment in a line: Cell cycle arrest in human Jurkat cells assessed as accumulation at G0/G1 phase at 1 uM after 24 hrs by FITC/propidium iodide staining-based FACS flow cytometric analysis (reference value: 55.5%). Format: functional. In a few lines:
(§1)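 HeLa and Jurkat human cells were cultured for 24 h with compound at two concentrations. The control was an equal volume of the DMSO diluent. Cellular DNA and protein content were then measured by flow cytometry, and the percentage of cells in sub-G1, G0/G1, S and G2/M was read out.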
(Flow cytometry measures light scatter and fluorescence of single cells or particles in a stream.)

The test system of assay [5] is Jurkat. In words: Cell cycle arrest in human Jurkat cells assessed as accumulation at G0/G1 phase at 10 uM after 24 hrs by FITC/propidium iodide staining-based FACS flow cytometric analysis (reference value: 69.5%). Format: functional. In a few lines:
as §1

For the next assay, the system named is MCF7. In words: Cytotoxicity against human MCF7 cells assessed as growth inhibition by measuring cellular ATP level after 72 hrs by cell-titer glo assay. The assay is classed as functional, cell-based. As to conditions: MCF7, 72 h.
For the next assay, the system named is HCT-116. The experiment in a line: Cytotoxicity against human HCT116 cells assessed as growth inhibition by measuring cellular ATP level after 72 hrs by cell-titer glo assay. As to conditions: HCT-116, 72 h. Format: functional, cell-based.
The subject of the next assay is DU-145. In words: Cytotoxicity against human DU145 cells assessed as growth inhibition by measuring cellular ATP level after 72 hrs by cell-titer glo assay. The assay is classed as functional, cell-based. As to conditions: DU-145, 72 h.
Assay [6] relates to Jurkat. In words: Cell cycle arrest in human Jurkat cells assessed as accumulation at G2/M phase at 1 uM after 24 hrs by FITC/propidium iodide staining-based FACS flow cytometric analysis (reference value: 14.4%). The assay is classed as functional. In outline:
as §1

The subject of the next assay is A549. In words: Cytotoxicity against human A549 cells assessed as growth inhibition by measuring cellular ATP level after 72 hrs by cell-titer glo assay. The assay is classed as functional, cell-based. As to conditions: A549, 72 h.
Assay [7] relates to Jurkat. In words: Cell cycle arrest in human Jurkat cells assessed as accumulation at sub-G1 phase at 10 uM after 24 hrs by FITC/propidium iodide staining-based FACS flow cytometric analysis (reference value: 2%). The assay is classed as functional. In outline:
as §1

Assay [8] has as its system HeLa. In words: Induction of apoptosis in human HeLa cells assessed as PARP cleavage at 1 to 10 uM after 24 hrs by Western blot analysis. The assay is classed as functional, cell-based. In general terms: Immunoblotting shows a protein as a band on a membrane.
In assay [9] the test system is Jurkat. The experiment in a line: Cell cycle arrest in human Jurkat cells assessed as accumulation at G2/M phase at 10 uM after 24 hrs by FITC/propidium iodide staining-based FACS flow cytometric analysis (reference value: 13.2%). Format: functional. In outline:
as §1

The subject of assay [10] is Jurkat. In words: Induction of apoptosis in human Jurkat cells assessed as PARP cleavage at 1 to 10 uM after 24 hrs by Western blot analysis. The assay is classed as functional, cell-based.
Assay [11] concerns Jurkat. The experiment in a line: Cell cycle arrest in human Jurkat cells assessed as accumulation at S phase at 1 uM after 24 hrs by FITC/propidium iodide staining-based FACS flow cytometric analysis (reference value: 22.3%). Format: functional. In outline:
as §1

For assay [12], the system named is Jurkat. The experiment in a line: Cell cycle arrest in human Jurkat cells assessed as accumulation at sub-G1 phase at 1 uM after 24 hrs by FITC/propidium iodide staining-based FACS flow cytometric analysis (reference value: 6.8%). The assay is classed as functional. In outline:
as §1

For assay [13], the system named is Jurkat. In words: Cell cycle arrest in human Jurkat cells assessed as accumulation at S phase at 10 uM after 24 hrs by FITC/propidium iodide staining-based FACS flow cytometric analysis (reference value: 15.3%). Format: functional. In outline:
as §1

Assay [14] deals with HeLa. The experiment in a line: Cell cycle arrest in human HeLa cells assessed as accumulation at G2/M phase at 10 uM after 24 hrs by FITC/propidium iodide staining-based FACS flow cytometric analysis. The assay is classed as functional. In a few lines:
as §1

Another assay deals with Histone deacetylase 1 (Homo sapiens, UniProt Q13547). In words: Inhibition of recombinant C-terminal FLAG-tagged HDAC1 (unknown origin) expressed in Escherichia coli BL21 using MAL as substrate incubated for 1 hr prior to substrate addition measured after 60 mins by fluorescence plate reader analysis.

Calls of active or inactive are those of the source. The calls are words filed in the database; no cut-off is given here.

Histone deacetylase 3/NCoR1, sequence (O15379 whole entry): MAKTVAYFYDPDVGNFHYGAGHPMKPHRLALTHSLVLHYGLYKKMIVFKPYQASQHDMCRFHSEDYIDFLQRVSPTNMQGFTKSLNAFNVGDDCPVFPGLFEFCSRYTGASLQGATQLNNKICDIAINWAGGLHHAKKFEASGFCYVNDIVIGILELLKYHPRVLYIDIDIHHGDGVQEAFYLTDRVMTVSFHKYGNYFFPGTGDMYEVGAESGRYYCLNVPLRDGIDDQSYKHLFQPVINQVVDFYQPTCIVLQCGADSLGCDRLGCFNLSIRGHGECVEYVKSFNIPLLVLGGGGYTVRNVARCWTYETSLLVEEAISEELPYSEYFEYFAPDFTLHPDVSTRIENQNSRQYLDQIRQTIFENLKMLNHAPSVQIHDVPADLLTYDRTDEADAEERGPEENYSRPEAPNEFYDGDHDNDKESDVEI
Histone deacetylase 3/NCoR1, sequence (O75376 whole entry, further chain): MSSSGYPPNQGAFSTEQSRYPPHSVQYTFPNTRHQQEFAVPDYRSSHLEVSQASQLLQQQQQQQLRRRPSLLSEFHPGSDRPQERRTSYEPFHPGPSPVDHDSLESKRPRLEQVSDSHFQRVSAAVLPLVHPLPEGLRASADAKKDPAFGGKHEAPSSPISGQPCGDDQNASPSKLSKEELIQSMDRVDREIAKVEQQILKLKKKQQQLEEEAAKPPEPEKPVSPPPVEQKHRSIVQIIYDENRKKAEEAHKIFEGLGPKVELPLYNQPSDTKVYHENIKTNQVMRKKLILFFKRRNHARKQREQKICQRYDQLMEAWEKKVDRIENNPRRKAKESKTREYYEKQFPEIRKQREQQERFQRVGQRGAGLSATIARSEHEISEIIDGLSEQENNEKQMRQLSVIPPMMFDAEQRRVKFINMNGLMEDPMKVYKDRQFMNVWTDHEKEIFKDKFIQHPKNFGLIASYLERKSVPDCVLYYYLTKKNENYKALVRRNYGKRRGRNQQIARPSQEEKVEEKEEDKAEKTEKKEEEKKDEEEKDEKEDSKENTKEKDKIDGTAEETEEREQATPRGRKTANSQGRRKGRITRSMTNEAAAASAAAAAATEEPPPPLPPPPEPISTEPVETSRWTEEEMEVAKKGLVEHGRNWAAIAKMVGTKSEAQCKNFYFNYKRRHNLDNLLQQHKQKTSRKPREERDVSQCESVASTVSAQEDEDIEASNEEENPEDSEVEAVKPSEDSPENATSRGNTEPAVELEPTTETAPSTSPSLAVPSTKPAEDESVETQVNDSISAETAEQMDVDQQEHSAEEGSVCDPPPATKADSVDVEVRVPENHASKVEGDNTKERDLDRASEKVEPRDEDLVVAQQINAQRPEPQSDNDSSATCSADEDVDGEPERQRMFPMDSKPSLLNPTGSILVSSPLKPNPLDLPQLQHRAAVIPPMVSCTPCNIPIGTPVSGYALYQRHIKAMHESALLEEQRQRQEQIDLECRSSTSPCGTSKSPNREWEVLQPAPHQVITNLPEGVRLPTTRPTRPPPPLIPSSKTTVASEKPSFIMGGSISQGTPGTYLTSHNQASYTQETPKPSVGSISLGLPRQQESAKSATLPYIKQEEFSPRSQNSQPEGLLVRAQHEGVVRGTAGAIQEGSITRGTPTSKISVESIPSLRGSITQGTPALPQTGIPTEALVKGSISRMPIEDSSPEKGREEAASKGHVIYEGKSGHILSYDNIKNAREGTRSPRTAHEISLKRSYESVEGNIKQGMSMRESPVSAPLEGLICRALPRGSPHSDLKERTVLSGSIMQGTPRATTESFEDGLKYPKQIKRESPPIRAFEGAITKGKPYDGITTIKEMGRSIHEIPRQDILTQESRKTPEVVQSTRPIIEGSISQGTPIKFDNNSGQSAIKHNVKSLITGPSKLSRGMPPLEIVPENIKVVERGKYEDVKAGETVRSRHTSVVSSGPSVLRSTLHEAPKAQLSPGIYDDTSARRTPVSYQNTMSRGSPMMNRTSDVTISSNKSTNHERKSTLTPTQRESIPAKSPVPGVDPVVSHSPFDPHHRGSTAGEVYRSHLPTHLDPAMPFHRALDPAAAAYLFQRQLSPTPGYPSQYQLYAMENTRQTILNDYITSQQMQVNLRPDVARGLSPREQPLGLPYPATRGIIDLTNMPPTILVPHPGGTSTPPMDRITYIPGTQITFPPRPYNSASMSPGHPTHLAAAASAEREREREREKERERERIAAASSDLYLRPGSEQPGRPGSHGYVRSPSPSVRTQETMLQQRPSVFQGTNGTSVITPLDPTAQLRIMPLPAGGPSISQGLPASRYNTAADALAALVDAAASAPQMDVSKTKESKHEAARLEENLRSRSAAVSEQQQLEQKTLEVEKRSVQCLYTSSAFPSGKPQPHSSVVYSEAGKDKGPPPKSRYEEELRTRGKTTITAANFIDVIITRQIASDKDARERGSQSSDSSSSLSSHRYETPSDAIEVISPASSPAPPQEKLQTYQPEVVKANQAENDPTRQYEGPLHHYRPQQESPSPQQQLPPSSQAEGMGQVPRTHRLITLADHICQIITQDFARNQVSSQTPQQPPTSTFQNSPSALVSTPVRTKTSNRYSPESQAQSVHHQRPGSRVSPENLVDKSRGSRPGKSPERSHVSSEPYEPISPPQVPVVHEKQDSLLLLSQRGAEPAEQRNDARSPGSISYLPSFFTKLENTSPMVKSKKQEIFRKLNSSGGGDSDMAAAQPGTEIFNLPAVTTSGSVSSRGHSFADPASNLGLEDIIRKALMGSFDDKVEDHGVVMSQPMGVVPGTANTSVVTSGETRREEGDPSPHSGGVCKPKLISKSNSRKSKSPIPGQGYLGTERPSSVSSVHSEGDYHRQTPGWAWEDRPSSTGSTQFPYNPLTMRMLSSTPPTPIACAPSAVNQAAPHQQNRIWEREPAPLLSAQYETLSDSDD
Histone deacetylase 2, sequence (Q92769 whole entry): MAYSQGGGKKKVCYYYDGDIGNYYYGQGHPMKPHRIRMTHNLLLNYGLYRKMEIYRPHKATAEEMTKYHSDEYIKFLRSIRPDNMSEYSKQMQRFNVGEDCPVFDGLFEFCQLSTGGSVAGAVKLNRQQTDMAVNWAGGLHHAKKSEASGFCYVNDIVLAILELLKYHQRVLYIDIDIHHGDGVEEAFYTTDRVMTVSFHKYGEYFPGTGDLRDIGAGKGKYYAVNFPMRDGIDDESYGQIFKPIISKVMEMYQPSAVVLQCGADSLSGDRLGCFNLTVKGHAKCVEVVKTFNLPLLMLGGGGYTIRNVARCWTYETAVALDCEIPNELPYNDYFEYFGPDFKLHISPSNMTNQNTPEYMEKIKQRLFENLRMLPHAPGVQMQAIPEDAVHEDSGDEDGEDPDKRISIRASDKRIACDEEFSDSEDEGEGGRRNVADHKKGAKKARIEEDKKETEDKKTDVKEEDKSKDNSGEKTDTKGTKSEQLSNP
Histone deacetylase 1, sequence (Q13547 whole entry): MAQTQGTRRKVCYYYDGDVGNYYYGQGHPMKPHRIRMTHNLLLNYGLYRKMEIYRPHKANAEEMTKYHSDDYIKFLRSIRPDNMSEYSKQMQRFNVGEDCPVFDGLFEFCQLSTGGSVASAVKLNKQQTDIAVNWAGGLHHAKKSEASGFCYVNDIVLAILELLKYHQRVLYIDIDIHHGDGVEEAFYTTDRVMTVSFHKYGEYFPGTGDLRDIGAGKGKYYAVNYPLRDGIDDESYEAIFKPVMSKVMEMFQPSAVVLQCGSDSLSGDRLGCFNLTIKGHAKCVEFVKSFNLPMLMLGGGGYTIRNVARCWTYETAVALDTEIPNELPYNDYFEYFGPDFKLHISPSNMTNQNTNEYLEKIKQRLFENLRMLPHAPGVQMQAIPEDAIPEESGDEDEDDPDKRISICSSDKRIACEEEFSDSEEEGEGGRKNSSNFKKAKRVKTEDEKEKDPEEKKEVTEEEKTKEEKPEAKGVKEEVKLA

As for `O=C(NO)c1ccc(CNc2nccc(-c3cccnc3)n2)cc1`, the inhibition result in assay [1] is “Active”. Moreover, the IC50 in assay [2] is 42 nM; at Histone deacetylase 8, 410 nM; on Histone deacetylase 2 it was 219 nM; in assay [3], 31 nM.

Consider `Nc1ccccc1NC(=O)c1ccc(CNc2nccc(-c3cccnc3)n2)cc1` [MOCETINOSTAT], for which the Activity in the assay on Jurkat [4] was 39.8%; in the assay on Jurkat [5], 26.2%; with Jurkat [6], 10.2%; in the assay on Jurkat [7], 17.4%; in the assay with Jurkat [9] it was 24%; with Jurkat [11], 8.7%. The values for the Activity in the assay on Jurkat [12] and with Jurkat [13] were 41.3% and 32.4%, respectively. Further, the concentration for half-maximal inhibition (IC50) came out at 1260 nM in the assay with MCF7, 700 nM with HCT-116, 2060 nM in the assay on DU-145 and 1730 nM in the assay on A549. Further, the result in the assay with HeLa [8] was inactive. Further, in the assay on Jurkat [10], the outcome was Active.

For the molecule `Nc1ccccc1NC(=O)c1ccc(CNC2=NC(=O)C(c3ccccc3)N2)cc1` (racemic), the Activity in the assay with Jurkat [4] was 55.2%; with Jurkat [5], 65.5%; in the assay on Jurkat [6], 15.1%; with Jurkat [7], 3.1%; with Jurkat [9], 10.7%; in the assay on Jurkat [11] it was 22.3%. Besides, the Activity in the assay with Jurkat [12] is reported as 7.4%; with Jurkat [13] it was 20.7%. The half-maximal inhibitory concentration (IC50) in [2] is above 20000 nM; in the assay with MCF7, 30100 nM; on Histone deacetylase 8, 8000 nM; in the assay on HCT-116, 18200 nM; in the assay on DU-145, above 50000 nM; at Histone deacetylase 2, 56 nM. Also, the results for the half-inhibitory concentration (IC50) (in the assay on A549; in [3]; at Histone deacetylase 1) were above 50000 nM, 14 nM and 350 nM, respectively. Also, in the assay on HeLa [8], the result was inactive. Moreover, the outcome with HeLa [14] and in the assay on Jurkat [10] was Active.
